Data set [1] in a line: folding enthalpy; higher = less favourable; fluorescence melt of hairpins on a sequencing array, two-state fit. The following applies: sodium 0.088 M. A digest of the protocol: (§1)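 To match UV melts, fitted temperatures were raised by 9.35 °C. These fits were bootstrapped two-state models that gave melting temperature and folding enthalpy, combined by inverse variance over four replicates. The input was normalised Cy3 fluorescence of library hairpins with annealed Cy3 and quencher oligos on a sequenced MiSeq flow cell, imaged in 50 mM Na-HEPES pH 8.0, 25 mM NaCl in 2.5 °C steps up to 60 °C.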

Data set [2] can be described thus: melting temperature; fluorescence melt of hairpins on a sequencing array, two-state fit, raised by 9.35 °C to match UV melts. The note with it: sodium 0.088 M. In outline:
as §1

On to GATCCATGGCTGGATC ((((((....)))))), for which, in data set [1], the folding enthalpy was -35.8 kcal/mol. For the same sequence, the Tm in data set [2] is 50.5 °C.
For the sequence GATCCATGTGTGGATC ((((((....)))))), the folding enthalpy in data set [1] was -37.2 kcal/mol. The Tm in data set [2] amounted to 56.5 °C.
Regarding GATCCATTATGGATC ((((((...)))))), in data set [1], the folding enthalpy is -35.9 kcal/mol. For the same sequence, in data set [2], the Tm amounted to 52.7 °C.
The like results for GATCCATTCATGGATC ((((((....)))))) were, in that order, -43.5 kcal/mol and 59.5 °C.
Take GATCCATTCCTGGATC ((((((....)))))): the folding enthalpy in data set [1] was -39.1 kcal/mol. In data set [2], the Tm was found to be 50.3 °C.
Taken in the same sequence, the figures for GATCCATTCTGGATC ((((((...)))))) were -33.2 kcal/mol and 54.3 °C.
The like results for GATCCATTGTGGATC ((((((...)))))) were, in that order, -38.8 kcal/mol and 51.7 °C.
With GATCCATTGTTGGATC ((((((....)))))), in data set [1], the folding enthalpy was -44.2 kcal/mol. In addition, in data set [2], the Tm came out at 52.2 °C.
On to GATCCATTTCTGGATC ((((((....)))))), for which the folding enthalpy in data set [1] was -34.3 kcal/mol. Besides, the Tm in data set [2] was 51 °C.
The like results for GATCCATTTTTGGATC ((((((....)))))) were, in that order, -39.5 kcal/mol and 54 °C.
The like results for GATCCCAAACGGGATC ((((((....)))))) were, in that order, -35.3 kcal/mol and 59.7 °C.
The like results for GATCCCAATGGGATC ((((((...)))))) were, in that order, -32.5 kcal/mol and 60.6 °C.
For the sequence GATCCCACAAGGGATC ((((((....)))))), in data set [1], the folding enthalpy is -30.6 kcal/mol. Further, the Tm in data set [2] was 64.7 °C.
Taken in the same sequence, the figures for GATCCCACGAGGGATC ((((((....)))))) were -34.5 kcal/mol and 63.5 °C.
For the sequence GATCCCACGTGGGATC ((((((....)))))), in data set [1], the folding enthalpy is -45.1 kcal/mol. The Tm in data set [2] was 60.3 °C.
Taken in the same sequence, the figures for GATCCCACTGGGGATC ((((((....)))))) were -30.7 kcal/mol and 62.4 °C.
Taken in the same sequence, the figures for GATCCCAGTGGGATC ((((((...)))))) were -40.6 kcal/mol and 60.8 °C.
Turning to GATCCCATGTGGGATC ((((((....)))))), the folding enthalpy in data set [1] was -38.2 kcal/mol. In data set [2], the Tm is 61.2 °C.
The like results for GATCCCCAGTGGGATC ((((((....)))))) were, in that order, -43.5 kcal/mol and 59.1 °C.
Taken in the same sequence, the figures for GATCCCCATGGGGATC ((((((....)))))) were -39.7 kcal/mol and 67.7 °C.
The like results for GATCCCCCAAGGGATC ((((((....)))))) were, in that order, -38.6 kcal/mol and 61.2 °C.
For GATCCCCCTAGGGATC ((((((....)))))), in data set [1], the folding enthalpy was -32.6 kcal/mol. Further, the Tm in data set [2] was 61.3 °C.
The like results for GATCCCCCTGGGGATC ((((((....)))))) were, in that order, -36.1 kcal/mol and 67.5 °C.
The like results for GATCCCCGAAAGGGCATC (((.(((....))).))) were, in that order, -14.3 kcal/mol and 34.3 °C.
Taken in the same sequence, the figures for GATCCCCGACGGGATC ((((((....)))))) were -27.3 kcal/mol and 56.8 °C.
For GATCCCCGAGGGATC ((((((...)))))), the folding enthalpy in data set [1] is -31.8 kcal/mol. Moreover, the Tm in data set [2] came to 62 °C.
Taken in the same sequence, the figures for GATCCCCGGCGGGATC ((((((....)))))) were -37.8 kcal/mol and 55.7 °C.
The like results for GATCCCCGGGGGATC ((((((...)))))) were, in that order, -35.3 kcal/mol and 60.9 °C.
The like results for GATCCCCGGTGGGATC ((((((....)))))) were, in that order, -37.5 kcal/mol and 57.7 °C.
With GATCCCCGTCGGGATC ((((((....)))))), the folding enthalpy in data set [1] is -32.4 kcal/mol. In addition, the Tm in data set [2] stood at 62.8 °C.
For GATCCCCTCTGGGATC ((((((....)))))), in data set [1], the folding enthalpy is -29 kcal/mol. In addition, the Tm in data set [2] worked out at 60.3 °C.
The like results for GATCCCCTGTGGGATC ((((((....)))))) were, in that order, -33.3 kcal/mol and 63 °C.
GATCCCCTTGGGATC ((((((...)))))): the folding enthalpy in data set [1] is -37.4 kcal/mol. Moreover, in data set [2], the Tm worked out at 63.6 °C.
The like results for GATCCCGAAAGGGACATC ((((((....)))..))) were, in that order, -9.22 kcal/mol and 30.9 °C.
Taken in the same sequence, the figures for GATCCCGAAAGGGCGATC ((((((....)))..))) were -12.2 kcal/mol and 31.9 °C.
The like results for GATCCCGAAAGGGGTATC ((((((....)))..))) were, in that order, -11.8 kcal/mol and 35.7 °C.
Take GATCCCGAAAGGGTAATC ((((((....)))..))): the folding enthalpy in data set [1] is -10.8 kcal/mol. Besides, the Tm in data set [2] amounted to 31.2 °C.
With GATCCCGATTGGGATC ((((((....)))))), the folding enthalpy in data set [1] was -36 kcal/mol. The Tm in data set [2] came out at 59.1 °C.
Taken in the same sequence, the figures for GATCCCGCGGGGATC ((((((...)))))) were -31.2 kcal/mol and 61 °C.
Consider GATCCCGGAAACGGGGTC ((.((((....)))).)), for which the folding enthalpy in data set [1] was -25.8 kcal/mol. The Tm in data set [2] was found to be 57.6 °C.
The like results for GATCCCGGGCGGGATC ((((((....)))))) were, in that order, -40.1 kcal/mol and 61.1 °C.
The like results for GATCCCGGGGGGATC ((((((...)))))) were, in that order, -35.4 kcal/mol and 61.6 °C.
Regarding GATCCCGTGGGGATC ((((((...)))))), the folding enthalpy in data set [1] was -32.4 kcal/mol. Moreover, the Tm in data set [2] worked out at 64.5 °C.
The like results for GATCCCTACTGGGATC ((((((....)))))) were, in that order, -37.7 kcal/mol and 64.4 °C.
In the case of GATCCCTAGCGGGATC ((((((....)))))), in data set [1], the folding enthalpy was -34.5 kcal/mol. Further, the Tm in data set [2] was 59.1 °C.
Taken in the same sequence, the figures for GATCCCTAGTGGGATC ((((((....)))))) were -38.7 kcal/mol and 57 °C.
For the sequence GATCCCTCAGGGATC ((((((...)))))), the folding enthalpy in data set [1] is -37.2 kcal/mol. In addition, the Tm in data set [2] came to 65 °C.
On to GATCCCTCCGGGATC ((((((...)))))), for which the folding enthalpy in data set [1] was -44.2 kcal/mol. In addition, the Tm in data set [2] stood at 67.7 °C.
The like results for GATCCCTCGGGGGATC ((((((....)))))) were, in that order, -37.4 kcal/mol and 61.2 °C.
Taken in the same sequence, the figures for GATCCCTCTGGGGATC ((((((....)))))) were -39.1 kcal/mol and 61.5 °C.
In the case of GATCCCTGCGGGGATC ((((((....)))))), the folding enthalpy in data set [1] was -45.6 kcal/mol. Further, the Tm in data set [2] amounted to 62 °C.
With GATCCCTGGCGGGATC ((((((....)))))), the folding enthalpy in data set [1] was -37.2 kcal/mol. Also, the Tm in data set [2] is 59.1 °C.
The like results for GATCCCTGGGGGATC ((((((...)))))) were, in that order, -40.5 kcal/mol and 62.2 °C.
The like results for GATCCCTGGGGGGATC ((((((....)))))) were, in that order, -37.2 kcal/mol and 63.9 °C.
The like results for GATCCCTGTGGGGATC ((((((....)))))) were, in that order, -41.6 kcal/mol and 65.3 °C.
In the case of GATCCCTTAGGGGATC ((((((....)))))), in data set [1], the folding enthalpy is -43.7 kcal/mol. Moreover, in data set [2], the Tm turned out to be 61.3 °C.
The like results for GATCCCTTATGGGATC ((((((....)))))) were, in that order, -36.5 kcal/mol and 65.4 °C.

These data come from the array DNA melting data of Ke et al. (doi:10.1101/2024.01.08.574731).
